Screening results as filed in PubChem BioAssay.
The list is not random: actives were taken first. Their share in the collection is about 0.68%.
TNAP inh no acc: TNAP (human) inhibition, acceptor-free conditions; P05186; purified TNAP, CDP-star luminescence, 30 min; inhibition, % at 20 µM; hit rate 0.26% among 200,000; AID 1012;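 active = tissue-nonspecific alkaline phosphatase inhibition above about 50% at 20 µM in the single-dose screen, limit read from the data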;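 also: 0% = DMSO negative control and 100% = EDTA positive control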
TNAP act hiacc: increases human TNAP activity under high phosphate acceptor concentration. purified TNAP, CDP-star luminescence, 1 M DEA, 30 min; active compounds read high; 0 = EDTA background, 1 = DMSO-only activity. P05186. activation factor at 20 µM. 200,000 tested, under 10 active. AID 1136;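 active = activation factor at least 2 at 20 µM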
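Test system – human TNAP · Doses – 20 µM single point · Incubation – 30 min, room temperature · Signal – luminescent substrate turnover signal · Read-out basis – activation factor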
Furin inhibitor: blocks human furin protease activity; purified furin, fluorogenic substrate cleavage; inhibition, % at 20 µM or 30 µM; hit rate 0.061% among 220,000; AID 463115; in the data active = inhibition above about 25%
Target sequence (P09958 108-714 limits assumed): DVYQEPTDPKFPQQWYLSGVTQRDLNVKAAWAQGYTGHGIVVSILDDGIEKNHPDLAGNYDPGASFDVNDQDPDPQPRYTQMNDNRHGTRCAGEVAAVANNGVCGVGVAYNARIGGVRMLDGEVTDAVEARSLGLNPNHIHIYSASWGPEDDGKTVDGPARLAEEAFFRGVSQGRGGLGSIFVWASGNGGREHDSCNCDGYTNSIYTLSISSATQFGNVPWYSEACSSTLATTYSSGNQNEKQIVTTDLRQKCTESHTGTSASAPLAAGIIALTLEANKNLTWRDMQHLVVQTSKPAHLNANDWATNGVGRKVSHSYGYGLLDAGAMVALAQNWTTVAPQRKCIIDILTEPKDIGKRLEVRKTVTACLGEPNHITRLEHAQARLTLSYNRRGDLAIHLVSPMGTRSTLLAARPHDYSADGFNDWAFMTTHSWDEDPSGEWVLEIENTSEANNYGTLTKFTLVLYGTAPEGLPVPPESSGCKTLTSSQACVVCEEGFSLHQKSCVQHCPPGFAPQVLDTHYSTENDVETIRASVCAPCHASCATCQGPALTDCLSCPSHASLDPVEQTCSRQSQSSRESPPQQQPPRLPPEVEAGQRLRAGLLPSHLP
Pf gamet viab: kills late stage P. falciparum gametocytes | P. falciparum stage V gametocytes, ATP luminescence, 24 h | inhibition, % at 10.9 µM | hit rate 0.065% among 150,000 | AID 743093;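 active = inhibition above the mean plus 3 SD of compounds within the control limits, set per campaign, cut at about 38% in these data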;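 also: 0% = DMSO wells and 100% = medium only without gametocytes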
TNAP inh hi DEA: TNAP (human) inhibition, high acceptor; AID 1135; P05186; purified TNAP, CDP-star luminescence, 1 M DEA; inhibition, % at 20 µM; hit rate 0.03% among 200,000;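 active = over 50% inhibition of tissue-nonspecific alkaline phosphatase at 20 µM in the single-dose screen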;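 also: plate controls were DMSO wells for no effect and EDTA-quenched wells as full inhibition for full effect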
Efa HMGR inh: inhibitors of class II HMG-CoA reductase from Enterococcus faecalis | hit rate 0.41% among 190,000 | purified E. faecalis HMGR, NADPH absorbance 340 nm kinetic | inhibition, % at 10 µM | AID 1066;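 active = inhibition above a set limit, the median over all tested compounds plus 3 SD, cut at about 9.5% in these data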;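 also: enzyme runs in reverse so mevalonate oxidation gives rising NADPH absorbance; 0% = complete reaction with DMSO and 100% = background rate lacking mevalonate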
An asterisk follows results filed as active; i = inactive; . = no result given.

SMILES | TNAP inh no acc | TNAP act hiacc | Furin inhibitor | Pf gamet viab | TNAP inh hi DEA | Efa HMGR inh
CCOC(=O)c1nn(-c2ccccc2)c(C)c1C(C)=O | -16 | 1.1 | -7 | . | -7 | 0
CCCc1cc(=O)[nH]c(SCC(=O)N2CCN(S(=O)(=O)c3ccc4ccccc4c3)CC2)n1 | -10 | 1 | -19 | 64* | 3 | 4
Cc1ccccc1NC(=O)C1Cc2ccccc2CN1C(=O)OCc1ccccc1 (centres undefined) | -11 | 1 | -9 | 3 | -5 | 6
O=C(N[C@@H](Cc1ccccc1)c1nc2ccccc2[nH]1)c1ccc([N+](=O)[O-])cc1 | . | . | . | -11 | . | .
Cc1cccc(NC(=O)CN2CCSc3ccccc32)c1 | 2 | 1 | -24 | -12 | 5 | 13*
COc1ccc(C(=O)NCCN2CCOCC2)cc1OC | -13 | 1 | 30* | . | -4 | -2
O=C(COC(=O)c1ccc(F)cc1F)NC1CC1 | -14 | 1 | -18 | -25 | -4 | -1
CC(C)(C)c1ccc(NNC(=O)C2CCC2)cc1 | . | . | -18 | -4 | . | .
Cc1ccc(N=c2ssnc2Cl)cc1 | -26 | 1 | -33 | 27 | -4 | -5
COC(=O)c1cc(-c2ccc(Cl)cc2)n[nH]1 | 87* | 1.1 | -23 | -1 | -6 | -8
Cc1c(CN2CCc3c([nH]c4ccccc34)C2C2CCCCC2)cnn1C (centres undefined) | -10 | 1.1 | -24 | -7 | -8 | 19*
C/C(=N/NC(=O)c1cc(-c2ccc(Cl)s2)[nH]n1)c1ccco1 | . | . | -17 | 8 | . | .
COc1ccc2cc(C(c3nnnn3C3CCCCC3)N3CCCCCC3)c3nnnn3c2c1 (centres undefined) | . | . | 20 | 5 | . | .
COc1ccc(C(=O)Nc2ccccc2C(=O)Nc2ccc(C(=O)O)cc2)cc1 | . | . | . | -14 | . | .
Cc1[nH][nH]c(=O)c1C(c1c(C)[nH][nH]c1=O)c1cn(Cc2ccccc2Cl)c2ccccc12 | -25 | 0.8 | -11 | 5 | 21 | 67*
COc1cc(/C=N/NC(=O)c2cc(C3CC3)[nH]n2)ccc1O | . | . | -12 | 15 | . | .
CCOc1nc(NCc2ccco2)nc(Nc2ccccc2F)n1 | -15 | 1 | -19 | 1 | -4 | 13*
Cc1ccc(SCC(=O)NCC(C)C)cc1 | -14 | 1.1 | -26 | . | -7 | -1
C=CCNC(=S)NNC(=O)c1ccc(Br)cc1 | -104 | 1 | -10 | 23 | -3 | -2
Cc1noc(C)c1S(=O)(=O)N1CCC(C(=O)NCCN2CCC(C)CC2)CC1 | -6 | 1 | -15 | . | -2 | 11*
CCC(C)C(NC(=O)C1CCC(C)CC1)C(=O)NCc1cccnc1 (centres undefined) | -6 | 1 | 29* | . | 2 | -1
CCC(=O)Nc1ccc2c(c1)nc(CN1CCCCC1)n2C | -4 | 1 | -36 | 3 | -4 | 15*
Cc1cc(C)c(S(=O)(=O)Nc2ccc(O)c(Sc3ncn[nH]3)c2)c(C)c1 | 72* | 1 | -9 | -16 | 1 | -2
CC(C)Cc1cc(C(=O)N2CCC(N3CCC(C(=O)NC4CC4)CC3)CC2)n[nH]1 | 92* | 1.1 | -11 | 10 | -8 | 7
CN(CCc1ccccc1)C1CCCN(S(=O)(=O)CC(F)(F)F)C1 (centres undefined) | . | . | . | 12 | . | .
SMILES | TNAP inh no acc | TNAP act hiacc | Furin inhibitor | Pf gamet viab | TNAP inh hi DEA | Efa HMGR inh
CCCCNC(=O)Nc1ccccc1C(=O)NCCC | -10 | 1 | -1 | . | -3 | 0
COc1ccccc1NC(=O)C1=C(C)NC(=O)NC1c1ccccc1[N+](=O)[O-] (centres undefined) | -2 | 1 | -24 | -4 | -1 | 11*
Cc1cccc(NC(=O)CSc2ccc(-c3ccc4c(c3)OCO4)nn2)c1C | 7 | 1 | -24 | 14 | 4 | 17*
COc1cc(/C=N/NC(=O)CSc2cc(C)c(Br)cc2C)ccc1O | -9 | 1 | 2 | 15 | -3 | -2
CCN(CCO)c1ncnc2c1sc1nc(CC(C)C)c3c(c12)CC(C)(C)OC3 | -2 | 1 | -10 | 3 | -1 | 9.7*
Cc1ccc(C(=O)NC2(C(Cl)Cl)N=C(c3ccccc3)N=C2N)cc1 (centres undefined) | -4 | 1 | -20 | 7 | 0 | 9.7*
Cc1ccccc1NC(=O)Cn1c(CCC(=O)O)ccc1-c1cccs1 | -15 | 1 | -22 | -24 | -3 | 19*
COc1cc(/C=N/NC(=O)c2cc(C34CC5CC(CC(C5)C3)C4)[nH]n2)ccc1O | 54* | 1 | 6 | -24 | -1 | 5
Cc1ccc2nc(CSc3nnc(Nc4ccccc4F)s3)cc(=O)n2c1 | 25 | 1 | -22 | -18 | 0 | -3
O=C(N/N=C/c1ccc(O)c(O)c1O)/C(=C/c1ccc([N+](=O)[O-])cc1)NC(=O)c1ccccc1 | 22 | 1.1 | -3 | 40* | -10 | -8
C#CCOCCOCCOCCNc1nc(N2CCN(C(=O)[C@H]([C@@H](C)CC)n3cc(CCCN=C(N)N)nn3)CC2)nc(N2CCN(C(=O)[C@H](CCCCN)n3cc(CCCC)nn3)CC2)n1 | -18 | 1.1 | -9 | -1 | -10 | -4
O=C(NC1(Cc2ccccc2)CCN(Cc2ccc(-c3ccccc3)cc2)C1=O)c1ccccc1 (centres undefined) | . | . | . | 16 | . | .
CCc1nnc2c3cnn(-c4ccccc4)c3ncn12 | 53* | 1 | -20 | . | 4 | 0
N=c1c2c(-c3ccccc3)c(-c3ccccc3)n(Cc3ccco3)c2ncn1CCCN1CCOCC1 | -16 | 1.1 | -19 | -1 | -10 | 11*
O=C(O)c1cc(-c2ccc(N3CCOCC3)cc2)nn1-c1ccc(F)cc1F | -18 | 1 | -15 | 16 | -2 | -12
Cc1ccccc1N(C(=O)Cn1nnc(-c2cccs2)n1)C(C(=O)NCCC(C)C)c1ccco1 (centres undefined) | -8 | 1 | -18 | . | -3 | -2
CCN(CC)C(=O)c1cnn(-c2ccccc2)c1NC(=O)c1cccs1 | 0 | 0.9 | -8 | . | 6 | 9.6*
CC1(C)CC(CC(=O)Nc2nccs2)(c2ccccc2)CCO1 (centres undefined) | -11 | 1 | -6 | 1 | -3 | -7
COc1ccc(C(=O)Nc2nc(C)cc(C)n2)cc1 | -5 | 1 | -35 | 4 | 4 | -1
COc1ccc(-c2[nH]ncc2CN2CCC(N3CCSCC3)CC2)c(F)c1 | 75* | 1.1 | -30 | -6 | -6 | -3
C/C(=N\NC(=O)CCC(=O)Nc1ccc(C)c(C)c1)c1cccs1 | -9 | 1.1 | -12 | -4 | -6 | -5
COc1ccc(-c2[nH]ncc2CN2CCCO2)c(F)c1 | 64* | 1.1 | -25 | -5 | -8 | -5
O=C(CSc1nnc(-c2ccccc2)c(-c2ccccc2)n1)Nc1ccc(Br)cn1 | -11 | 1 | -8 | . | 2 | -13
CC(C)Cc1nn2c(N)c(/C=C3\C=Nc4ccccc43)c(=O)nc2s1 | 83* | 0.8 | -21 | 25 | 17 | -1
